Test results as given in ChEMBL document CHEMBL3259741, “Three new cucurbitane triterpenoids from Hemsleya penxianensis and their cytotoxic activities” (Bioorg Med Chem Lett, 2014).
In brackets after ≈: the same amount, converted by molar mass.

Legend:
Assay type in all cases: functional, cell-based
COLO 205 = assay: Cytotoxicity against human COLO205 cells after 48 hrs by MTT assay; settings: COLO 205, 48 h
Procedure, shortened: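 COLO205 cells were grown in RPMI1640 with 15% FBS, seeded at 2 × 10^5/mL, and incubated 24 h at 37 °C in 5% CO2. Agents were then given at final 50, 10, 2, 0.4 and 0.08 for 48 h. Read-out used 0.5% MTT for 4 h, DMSO solubilization and OD at 570 nm. Inhibition = (OD0−ODS)/OD0; IC50 = concentration giving 50% inhibition. Mean of three experiments in triplicate.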

[1] = Cytotoxicity against human H460 cells after 48 hrs by MTT assay; settings: NCI-H460, 48 h
Procedure, shortened: (§1)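 Cells in RPMI1640 with 15% FBS were trypsinized (0.25%) and seeded at 1 × 10^5/mL, then incubated 24 h at 37 °C in 5% CO2. Agents were added at final concentrations of 50, 10, 2, 0.4 and 0.08 for a further 48 h. MTT (0.5%) was applied for 4 h, formazan dissolved in DMSO, and OD read at 570 nm. % inhibition = (OD0−ODS)/OD0; IC50 was taken as 50% growth inhibition. Mean of three experiments in triplicate.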

SW-620 = assay: Cytotoxicity against human SW620 cells after 48 hrs by MTT assay; settings: SW-620, 48 h; procedure, shortened: as §1

Row | SMILES | IC50 (COLO 205) [mg/L] | IC50 [1] [mg/L] | IC50 (SW-620) [mg/L]
1 | C/C(C=O)=C\CC[C@@H](C)[C@H]1CC[C@@]2(C)[C@@H]3CC=C4[C@@H](CC[C@H](O[C@@H]5O[C@H](CO)[C@@H](O)[C@H](O)[C@H]5O)C4(C)C)[C@]3(C)C(=O)C[C@]12C | 0.78 (≈ 1.26 µM) | 0.46 (≈ 0.746 µM) | 0.64 (≈ 1.04 µM)
2 | CC(=O)O[C@@H]1C[C@@]2(C)[C@@H]3CC=C4[C@@H](C[C@H](O)[C@@H](O)C4(C)C)[C@]3(C)C(=O)C[C@]2(C)[C@H]1C(C)(O)C(=O)/C=C/C(C)(C)O (stereo partly drawn) | 0.44 (≈ 0.785 µM) | 3.43 (≈ 6.12 µM) | 0.42 (≈ 0.749 µM)
3 | CC(=O)O[C@@H]1C[C@@]2(C)[C@@H]3CC=C4[C@@H](C[C@H](O[C@@H]5O[C@H](CO)[C@@H](O)[C@H](O)[C@H]5O)[C@@H](O)C4(C)C)[C@]3(C)C(=O)C[C@]2(C)[C@H]1C(C)(O)C(=O)/C=C/C(C)(C)OC(C)=O (stereo partly drawn) | 24.9 (≈ 32.6 µM) | 8.55 (≈ 11.2 µM) | 6.63 (≈ 8.67 µM)
4 | C[C@H](CCC=C(CO)CO)[C@H]1CC[C@@]2(C)[C@@H]3CC=C4[C@@H](CC[C@H](O[C@@H]5O[C@H](CO)[C@@H](O)[C@H](O)[C@H]5O)C4(C)C)[C@]3(C)[C@H](O)C[C@]12C | 3.84 (≈ 6.03 µM) | 2.96 (≈ 4.65 µM) | 1.99 (≈ 3.12 µM)
5 | CC(C)(O)CCC(=O)[C@](C)(O)[C@H]1[C@H](O)C[C@@]2(C)[C@@H]3CC=C4[C@@H](C[C@H](O)[C@@H](O)C4(C)C)[C@]3(C)C(=O)C[C@]12C | 0.64 (≈ 1.23 µM) | 7.09 (≈ 13.6 µM) | 1.03 (≈ 1.98 µM)
6 | CC(=O)OC(C)(C)CCC(=O)[C@](C)(O)[C@H]1[C@H](O)C[C@@]2(C)[C@@H]3CC=C4[C@@H](C[C@H](O)[C@@H](O)C4(C)C)[C@]3(C)C(=O)C[C@]12C [HEMSLECIN A] | 1.09 (≈ 1.94 µM) | 11.5 (≈ 20.5 µM) | 1.11 (≈ 1.97 µM)
